What all share (type): cell-based
Test [1] has as its target T1, S. pneumoniae ComD2 receptor (Streptococcus pneumoniae serotype 4, UniProt A0A0H2US84).
T1 sequence (A0A0H2US84 1-441): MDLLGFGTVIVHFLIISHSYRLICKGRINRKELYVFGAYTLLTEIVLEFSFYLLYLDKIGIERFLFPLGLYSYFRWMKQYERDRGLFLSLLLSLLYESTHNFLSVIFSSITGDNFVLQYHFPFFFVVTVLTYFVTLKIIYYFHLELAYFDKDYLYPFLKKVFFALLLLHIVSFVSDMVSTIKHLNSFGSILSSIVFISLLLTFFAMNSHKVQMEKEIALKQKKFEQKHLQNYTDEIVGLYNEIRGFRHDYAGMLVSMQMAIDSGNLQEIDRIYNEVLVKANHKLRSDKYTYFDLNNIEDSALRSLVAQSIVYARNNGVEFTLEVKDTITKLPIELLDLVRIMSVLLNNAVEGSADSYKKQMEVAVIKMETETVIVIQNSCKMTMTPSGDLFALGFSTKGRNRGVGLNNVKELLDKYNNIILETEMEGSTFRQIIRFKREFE
In words: β-galactosidase reporter assay, agonism. The essentials:
(§1)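 Reporter strains carry lacZ under the comX promoter. Strains were grown from THY agar (5% horse serum, 4 μg mL−1 chloramphenicol; 8 h, 37 °C, 5% CO2), then overnight (15 h) in THY with chloramphenicol. Cultures were diluted 1:50 (D39) or 1:10 (TIGR4) and grown to OD600 0.30–0.35 or 0.20–0.25.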
(In general: In a reporter assay the amount or activity of a reporter protein is the signal.)

For test [2], the target named is T2, S. pneumoniae ComD1 receptor (Streptococcus pneumoniae serotype 2, UniProt A0A0H2ZM50).
T2 sequence (A0A0H2ZM50 1-441): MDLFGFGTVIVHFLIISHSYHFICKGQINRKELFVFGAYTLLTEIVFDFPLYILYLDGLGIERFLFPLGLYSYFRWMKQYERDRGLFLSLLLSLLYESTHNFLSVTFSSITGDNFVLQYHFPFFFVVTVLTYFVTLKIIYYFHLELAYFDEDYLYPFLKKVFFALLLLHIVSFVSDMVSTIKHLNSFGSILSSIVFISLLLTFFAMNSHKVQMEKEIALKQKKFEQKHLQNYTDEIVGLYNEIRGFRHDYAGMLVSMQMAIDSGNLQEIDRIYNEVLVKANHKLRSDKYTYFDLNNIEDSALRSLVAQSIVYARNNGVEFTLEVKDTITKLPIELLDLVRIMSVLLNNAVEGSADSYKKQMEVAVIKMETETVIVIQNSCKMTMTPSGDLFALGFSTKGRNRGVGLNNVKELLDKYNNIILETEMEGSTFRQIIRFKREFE
In words: β-galactosidase reporter assay, agonism. The essentials: as §1

The target of test [3] is T2, S. pneumoniae ComD1 receptor. In words: β-galactosidase reporter assay, competitive inhibition. The essentials:
(§2)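 Cultures were prepared as for agonism: overnight THY with chloramphenicol, diluted to early exponential phase. Wells held native CSP at a fully activating level (50 nM CSP1 for D39/ComD1; 250 nM CSP2 for TIGR4/ComD2), with test peptide added from a 1 mM stock in triplicate. Controls were CSP plus DMSO, and DMSO alone. Plates were incubated 30 min at 37 °C, then lysed and read by ONPG. IC50 was taken from concentration series.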

The target in test [4] is T1, S. pneumoniae ComD2 receptor. Described as above. The essentials: as §2

Values joined by “and” are separate entries in the source; they are usually repeats but may differ in a detail not shown here. Identical values can stand only once. Where no end group is shown, it is not given here.

As a reminder, the EC50 is the concentration needed to bring the measured effect to its halfway point. For “EIRQTHFFFFNLFKRR [S. mitis-CSP-2-N7FI8FF12L]”, the figures for the EC50 in test [1] and in test [2] were 67.6 nM and 101 nM, respectively.

Turning to “EMRQTHFIFFNLFKRR [S. mitis-CSP-2-I2MN7FF12L]”, the half-maximal effective concentration (EC50) in test [1] is 112 nM; in test [2] it was 72.8 nM.

Turning to “EIRLTHNFFFNFFKRR [S. mitis-CSP-2-Q4LI8F]”, the EC50 stood at 370 nM in test [1] and 280 nM in test [2].

In the case of EIRQTHNIFFNFFKRR [S. mitis-CSP-2], the figures for the 50% effective concentration (EC50) in test [1] and in test [2] were 635 nM and 663 nM, respectively.

For “EMRQTHNFFFNFFKRR [S. mitis-CSP-2-I2MI8F]”, the figures for the EC50 in test [1] and in test [2] were 83.2 nM and 151 nM, respectively.

For the sequence “EMRQTHNIFFFFFKRR [S. mitis-CSP-2-I2MN11F]”, the values for the EC50 in test [1] and in test [2] were 753 nM and 17.7 nM, respectively.

In the case of “EMRQTHFIFFNFFKRR [S. mitis-CSP-2-I2MN7F]”, the concentration for a half-maximal effect (EC50) in test [1] was 123 nM; in test [2], 131 nM.

For “EIRLTHIIFFNFFKRR [S. mitis-CSP-2-Q4LN7I]”, the figures for the EC50 in test [1] and in test [2] were 315 nM and 348 nM, respectively.

With “EIRLTHFIFFNLFKRR [S. mitis-CSP-2-Q4LN7FF12L]”, it took 426 nM to reach a half-maximal effect in test [2] (EC50).

Regarding “EMRLTHIIFFNFFKRR [S. mitis-CSP-2-I2MQ4LN7I]”, the EC50 in test [1] was determined as 187 nM; in test [2] it was 155 nM.

Regarding “EIRQTHNIFFFLFKRR [S. mitis-CSP-2-N11FF12L]”, the EC50 is 127 nM in test [1] and 4.97 nM in test [2].

In the case of “EIRQTHFIFFNLFKRR [S. mitis-CSP-2-N7FF12L]”, the values for the EC50 in test [1] and in test [2] were 533 nM and 156 nM, respectively.

In general, IC50 refers to the concentration that inhibits the measured activity by half. Low values mean greater potency in that assay, high ones weaker potency in that assay. The sequence “AMRLTHNFFFNFFKRR [S. mitis-CSP-2-E1AI2MQ4LI8F]” displayed an IC50 in test [3] of 317 nM.

For the sequence “EMRLTHNIFFNFFKRR [S. mitis-CSP-2-I2MQ4L]”, the EC50 in test [1] was 141 nM; in test [2], 49.9 nM.

Consider “EIRQTHNFFFNLFKRR [S. mitis-CSP-2-I8FF12L]”, for which the EC50 in test [1] was found to be 202 nM; in test [2], 160 nM.

Turning to “EIRQTHIIFFNLFKRR [S. mitis-CSP-2-N7IF12L]”, the EC50 in test [1] came out at 321 nM; in test [2], 613 nM.

Regarding “AIRQTHIFFFNFFKRR [S. mitis-CSP-2-E1AN7II8F]”, the IC50 in test [3] was determined as 204 nM; in test [4] it was 135 nM.

On to EMRQTHNIFFNFFKRR [S. mitis-CSP-2-I2M], for which the figures for the EC50 in test [1] and in test [2] were 136 nM and 87.7 nM, respectively.

The sequence “EIRQTHFFFFNFFKRR [S. mitis-CSP-2-N7FI8F]” displayed an EC50 in test [1] of 24.6 nM.

“EMRQTHNIFFNLFKRR [S. mitis-CSP-2-I2MF12L]”: the values for the EC50 in test [1] and in test [2] were 146 nM and 25.8 nM, respectively.

Regarding EIRQTHNFFFNFFKRR [S. mitis-CSP-2-I8F], the EC50 in test [1] stood at 209 nM; in test [2], 128 nM.

Consider “AMRLTHNIFFNFFKRR [S. mitis-CSP-2-E1AI2MQ4L]”, for which the IC50 in test [3] was 54.2 nM.

As for “EMRQTHFFFFNFFKRR [S. mitis-CSP-2-I2MN7FI8F]”, the EC50 was < 100 nM and 13.5 nM in test [1]; < 100 nM and 63.6 nM in test [2].

Take “EIRLTHFIFFNFFKRR [S. mitis-CSP-2-Q4LN7F]”: the EC50 worked out at 322 nM in test [1] and 371 nM in test [2].

Regarding “EMRLTHNIFFFFFKRR [S. mitis-CSP-2-I2MQ4LN11F]”, the values for the EC50 in test [1] and in test [2] were 188 nM and 14.8 nM, respectively.

Regarding “EMRQTHNFFFFFFKRR [S. mitis-CSP-2-I2MI8FN11F]”, the EC50 in test [1] was < 100 nM and 26.2 nM; in test [2], < 100 nM and 6.95 nM.

Sequence “AMRQTHNIFFNFFKRR [S. mitis-CSP-2-E1AI2M]” returned an IC50 in test [3] of 85.4 nM.

In the case of “EIRQTHNFFFFFFKRR [S. mitis-CSP-2-I8FN11F]”, the EC50 worked out at 284 nM in test [1] and 12.2 nM in test [2].

In test [3], AIRQTHNIFFNFFKRR [S. mitis-CSP-2-E1A] registered an IC50 of 497 nM.

“AMRQTHFFFFNFFKRR [S. mitis-CSP-2-E1AI2MN7FI8F]”: the IC50 in test [3] was found to be 294 nM; in test [4], 418 nM.

Turning to “EIRLTHNIFFFFFKRR [S. mitis-CSP-2-Q4LN11F]”, the EC50 in test [1] was 434 nM; in test [2], 9.38 nM.

In test [2], “EMRQTHIIFFFFFKRR [S. mitis-CSP-2-I2MN7IN11F]” showed an EC50 of 568 nM.

In the case of EIRQTHNIFFNLFKRR [S. mitis-CSP-2-F12L], the EC50 is 813 nM in test [1] and 54.3 nM in test [2].

Regarding EIRQTHNIFFFFFKRR [S. mitis-CSP-2-N11F], the results for the EC50 in test [1] and in test [2] were 220 nM and 4.63 nM, respectively.

Take “EMRQTHIFFFNFFKRR [S. mitis-CSP-2-I2MN7II8F]”: the EC50 in test [1] was < 100 nM and 2.67 nM; in test [2], < 100 nM and 61.6 nM.

On to “EMRQTHIIFFNFFKRR [S. mitis-CSP-2-I2MN7I]”, for which the EC50 in test [1] was 54.8 nM; in test [2], 448 nM.

Consider “EIRLTHFFFFNFFKRR [S. mitis-CSP-2-Q4LN7FI8F]”, for which the EC50 amounted to 87.2 nM in test [1] and 427 nM in test [2].

On to EIRQTHIIFFNFFKRR [S. mitis-CSP-2-N7I], for which the EC50 in test [1] is 211 nM; in test [2], 101 nM.

For EIRLTHNIFFNFFKRR [S. mitis-CSP-2-Q4L], the EC50 in test [1] amounted to 252 nM; in test [2] it was 88.2 nM.

“EMRLTHNIFFNLFKRR [S. mitis-CSP-2-I2MQ4LF12L]”: the half-maximal effective concentration (EC50) in test [1] amounted to 139 nM; in test [2] it was 17.1 nM.

As to “EMRLTHFIFFNFFKRR [S. mitis-CSP-2-I2MQ4LN7F]”, the values for the EC50 in test [1] and in test [2] were 75.6 nM and 137 nM, respectively.

In the case of EIRQTHFIFFNFFKRR [S. mitis-CSP-2-N7F], the values for the EC50 in test [1] and in test [2] were 471 nM and 140 nM, respectively.

Turning to “AMRQTHIFFFNFFKRR [S. mitis-CSP-2-E1AI2MN7II8F]”, the IC50 in test [3] came out at 141 nM; in test [4] it was 32.9 nM.

Consider “EIRQTHIFFFNLFKRR [S. mitis-CSP-2-N7II8FF12L]”, for which the response in test [2] was half-maximal at 891 nM (EC50).

As for “EIRQTHIFFFNFFKRR [S. mitis-CSP-2-N7II8F]”, the EC50 is 22.8 nM in test [1] and 87.2 nM in test [2].

With “EIRLTHNIFFNLFKRR [S. mitis-CSP-2-Q4LF12L]”, the EC50 came out at 202 nM in test [1] and 68.7 nM in test [2].

In test [3], “AMRQTHNFFFNFFKRR [S. mitis-CSP-2-E1AI2MI8F]” displayed an IC50 of 143 nM.

As for “EIRLTHIFFFNFFKRR [S. mitis-CSP-2-Q4LN7II8F]”, the response in test [2] was half-maximal at 242 nM (EC50).

For the sequence “EMRLTHNFFFNFFKRR [S. mitis-CSP-2-I2MQ4LI8F]”, the EC50 in test [1] was < 100 nM and 30 nM; in test [2], < 100 nM and 42 nM.
